In ChEMBL document CHEMBL1255303, “In vitro and in vivo antifungal activities of T-2307, a novel arylamidine” (2008):
Calls of active or inactive are those of the source.

Legend:
Rhizopus arrhizus = assay: Antifungal activity against Rhizopus oryzae NBRC 31005 after 24 hrs by broth microdilution method; type: functional; details: NBRC 31005, 24 h
Procedure, shortened: (§1)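 CLSI M27-A2 (yeasts) / M38-A (moulds) broth microdilution in RPMI 1640 buffered to pH 7.0 with 0.165 M MOPS. Malassezia furfur got the same medium supplemented with glucose, bile salts, glycerol, glycerol monostearate and Tween 20. Final inoculum 0.65 × 10^3–2.5 × 10^3 CFU/ml for yeasts and 0.87 × 10^4–3.8 × 10^4 CFU/ml for filamentous fungi. Incubation at 35°C except M. racemosus and F. solani, which were held at 30°C.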

Candida albicans [1] = assay: Antifungal activity against Candida albicans ATCC 90028 after 48 hrs by broth microdilution method; type: functional; details: ATCC 90028, 48 h; procedure, shortened: as §1
Cryptococcus neoformans [2] = assay: Antifungal activity against Cryptococcus neoformans clinical isolates after 72 hrs by broth microdilution method; type: functional
Procedure, shortened: (§2)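 Clinical isolates from Japanese hospitals or culture collections were tested by broth microdilution in RPMI 1640-MOPS. Inoculum was 0.57 × 10^3–2.5 × 10^3 CFU/ml for yeasts and 0.4 × 10^4–3.3 × 10^4 CFU/ml for filamentous fungi. Incubation was at 35°C for about 48 h, or 72 h where footnoted. Results were summarised as MIC range, MIC50 and MIC90.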

Candida albicans [3] = assay: Antifungal activity against Candida albicans ATCC MYA-573 after 47 hrs by broth microdilution method; type: functional; details: ATCC MYA-573, 47 h
Procedure, shortened: (§3)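 Fluconazole-resistant or susceptible-dose-dependent ATCC C. albicans strains were tested by CLSI M27-A2 broth microdilution in RPMI 1640–0.165 M MOPS, pH 7.0, with a final inoculum of 1.1–1.5 × 10^3 CFU/ml at 35°C for about 47 h. MIC was the lowest concentration with a prominent (~50%) turbidity decrease relative to growth control; amphotericin B was read at complete inhibition.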

Aspergillus fumigatus [4] = assay: Antifungal activity against Aspergillus fumigatus IFM 49895 after 48 hrs by broth microdilution method; type: functional; details: IFM 49895, 48 h; procedure, shortened: as §1
Candida albicans [5] = assay: Antifungal activity against Candida albicans ATCC MYA-1003 after 47 hrs by broth microdilution method; type: functional; details: ATCC MYA-1003, 47 h; procedure, shortened: as §3
Aspergillus fumigatus [6] = assay: Antifungal activity against Aspergillus fumigatus IFM 46895 infected ICR mouse assessed as delay in mortality of mouse at 1 mg/kg after 6 days; type: functional, organism-based; set-up: dose 1 mg/kg
Procedure, shortened: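 Male ICR mice, 4 weeks old and SPF, were made neutropenic with intraperitoneal cyclophosphamide. The schedule was 200 mg/kg on day −3 (day −4 for Cryptococcus) plus 100 mg/kg on day +1. Infection was by tail-vein injection of 0.2 ml suspension: C. albicans 3.0 × 10^4, C. neoformans 9.1 × 10^4, A. fumigatus conidia 8.4 × 10^4 CFU/mouse. Drugs were given subcutaneously once daily for 7 days from 2 h post-infection; controls received saline. Groups had 8–10 mice.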

Aspergillus terreus = assay: Antifungal activity against Aspergillus terreus NBRC 33026 after 48 hrs by broth microdilution method; type: functional; details: NBRC 33026, 48 h; procedure, shortened: as §1
Pichia kudriavzevii = assay: Antifungal activity against Candida krusei IFO 0584 after 48 hrs by broth microdilution method; type: functional; details: IFO 0584, 48 h; procedure, shortened: as §1
Candida albicans [7] = assay: Antifungal activity against Candida albicans ATCC 64550 after 47 hrs by broth microdilution method; type: functional; details: ATCC 64550, 47 h
Procedure, shortened: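 Fluconazole-resistant or susceptible-dose-dependent C. albicans ATCC strains were tested by broth microdilution in RPMI 1640-MOPS. Inoculum was 1.1 × 10^3–1.5 × 10^3 CFU/ml, with incubation at 35°C for about 47 h. Yeast MIC was read as about 50% turbidity decrease relative to growth control, except amphotericin B, read at complete inhibition.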

Candida albicans [8] = assay: Antifungal activity against Candida albicans TIMM 1623 after 48 hrs by broth microdilution method; type: functional; details: TIMM 1623, 48 h; procedure, shortened: as §1
Candida tropicalis = assay: Antifungal activity against Candida tropicalis clinical isolates after 48 hrs by broth microdilution method; type: functional; procedure, shortened: as §2
Fusarium solani = assay: Antifungal activity against Fusarium solani IFO 31093 after 48 hrs by broth microdilution method; type: functional; details: IFO 31093, 48 h; procedure, shortened: as §1
Aspergillus nidulans = assay: Antifungal activity against Aspergillus nidulans NBRC 33017 after 48 hrs by broth microdilution method; type: functional; details: NBRC 33017, 48 h; procedure, shortened: as §1
Cryptococcus neoformans [9] = assay: Antifungal activity against Cryptococcus neoformans TIMM 0354 after 72 hrs by broth microdilution method; type: functional; details: TIMM 0354, 72 h
Procedure, shortened: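 CLSI M27-A2 (yeasts) or M38-A (A. fumigatus) broth microdilution in RPMI 1640 buffered to pH 7.0 with 0.165 M MOPS. Final inocula were 0.65–2.5 × 10^3 CFU/ml for yeasts and 0.87–3.8 × 10^4 CFU/ml for filamentous fungi. Incubation was at 35°C for about 48 h (72 h for C. neoformans). MIC was the lowest concentration giving a prominent (~50%) turbidity drop versus growth control; amphotericin B required complete inhibition.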

Trichophyton rubrum = assay: Antifungal activity against Trichophyton rubrum NBRC 5467 after 72 hrs by broth microdilution method; type: functional; details: NBRC 5467, 72 h; procedure, shortened: as §1
[10] = tested on: Meyerozyma guilliermondii; assay: Antifungal activity against Candida guilliermondii clinical isolates after 48 hrs by broth microdilution method; type: functional; procedure, shortened: as §2
Lichtheimia corymbifera = assay: Antifungal activity against Absidia corymbifera NBRC 4009 after 24 hrs by broth microdilution method; type: functional; details: NBRC 4009, 24 h; procedure, shortened: as §1
Candida dubliniensis = assay: Antifungal activity against Candida dubliniensis ATCC MYA-577 after 48 hrs by broth microdilution method; type: functional; details: ATCC MYA-577, 48 h; procedure, shortened: as §1
Mucor racemosus = assay: Antifungal activity against Mucor racemosus NBRC5403 after 24 hrs by broth microdilution method; type: functional; details: NBRC5403, 24 h
Scedosporium boydii = assay: Antifungal activity against Pseudallescheria boydii NBRC 32229 after 72 hrs by broth microdilution method; type: functional; details: NBRC 32229, 72 h; procedure, shortened: as §1
Aspergillus fumigatus [11] = assay: Antifungal activity against Aspergillus fumigatus TIMM 0063 after 48 hrs by broth microdilution method; type: functional; details: TIMM 0063, 48 h; procedure, shortened: as §1
Candida albicans [12] = assay: Antifungal activity against Candida albicans ATCC 96901 after 47 hrs by broth microdilution method; type: functional; details: ATCC 96901, 47 h; procedure, shortened: as §3
Trichosporon asahii = assay: Antifungal activity against Trichosporon asahii JCM 2466 after 48 hrs by broth microdilution method; type: functional; details: JCM 2466, 48 h; procedure, shortened: as §1

C[C@@H]1[C@H](O)[C@@H](C)/C=C/C=C/C=C/C=C/C=C/C=C/C=C/[C@H](O[C@@H]2O[C@H](C)[C@@H](O)[C@H](N)[C@@H]2O)C[C@@H]2O[C@](O)(C[C@@H](O)C[C@@H](O)[C@H](O)CC[C@@H](O)C[C@@H](O)CC(=O)O[C@H]1C)C[C@H](O)[C@H]2C(=O)O [AMPHOTERICIN B]
2 µg/mL: MIC (Candida albicans [3]) | MFC (Aspergillus fumigatus [4]) | MIC (Aspergillus fumigatus [4]) | MIC (Candida albicans [5]) | MIC (Aspergillus terreus) | MFC (Pichia kudriavzevii) | MIC (Pichia kudriavzevii) | MIC90 (Candida tropicalis) | MFC (Fusarium solani) | MIC (Fusarium solani) | MFC (Aspergillus nidulans) | MIC (Aspergillus nidulans) | MIC (Lichtheimia corymbifera) | MFC (Candida dubliniensis) | MFC (Mucor racemosus) | MFC (Aspergillus fumigatus [11]) | MIC (Aspergillus fumigatus [11]) | MIC (Trichosporon asahii)
> 64 µg/mL: MFC (Aspergillus terreus) | MFC (Lichtheimia corymbifera) | MFC (Scedosporium boydii) | MIC (Scedosporium boydii)
active: Activity (Aspergillus fumigatus [6])
4 µg/mL: MFC (Trichosporon asahii)
1 µg/mL: MFC (Rhizopus arrhizus) | MIC (Rhizopus arrhizus) | MFC (Candida albicans [1]) | MIC (Candida albicans [1]) | MIC (Cryptococcus neoformans [2]) | MIC50 (Cryptococcus neoformans [2]) | MIC90 (Cryptococcus neoformans [2]) | MIC (Candida albicans [7]) | MIC (Candida albicans [8]) | MIC (Candida tropicalis) | MIC50 (Candida tropicalis) | MFC (Cryptococcus neoformans [9]) | MIC (Cryptococcus neoformans [9]) | MFC (Trichophyton rubrum) | MIC (Trichophyton rubrum) | MIC50 [10] | MIC90 [10] | MIC (Candida dubliniensis) | MIC (Mucor racemosus) | MIC (Candida albicans [12])
> 1 µg/mL: MFC (Candida albicans [8])

N=C(N)c1ccc(OCCCC2CCN(CCCOc3ccc(C(=N)N)cc3)CC2)cc1
64 µg/mL: MIC (Trichosporon asahii)
active: Activity (Aspergillus fumigatus [6])
4 µg/mL: MFC (Aspergillus terreus) | MIC (Scedosporium boydii)
> 64 µg/mL: MFC (Rhizopus arrhizus) | MIC (Rhizopus arrhizus) | MFC (Candida albicans [1]) | MFC (Aspergillus fumigatus [4]) | MFC (Candida albicans [8]) | MFC (Fusarium solani) | MFC (Trichophyton rubrum) | MFC (Lichtheimia corymbifera) | MFC (Candida dubliniensis) | MFC (Mucor racemosus) | MFC (Scedosporium boydii) | MFC (Aspergillus fumigatus [11]) | MFC (Trichosporon asahii)
0.0039 µg/mL: MIC (Cryptococcus neoformans [9]) | MIC90 [10]
0.0156 µg/mL: MIC50 (Cryptococcus neoformans [2]) | MIC (Aspergillus nidulans) | MFC (Cryptococcus neoformans [9])
1 µg/mL: MIC (Aspergillus fumigatus [11])
0.125 µg/mL: MIC (Aspergillus terreus) | MIC (Fusarium solani)
0.0313 µg/mL: MIC90 (Cryptococcus neoformans [2]) | MFC (Aspergillus nidulans)
0.0005 µg/mL: MIC (Candida albicans [7]) | MIC50 (Candida tropicalis) | MIC90 (Candida tropicalis)
0.5 µg/mL: MIC (Aspergillus fumigatus [4]) | MIC (Lichtheimia corymbifera)
2 µg/mL: MIC (Trichophyton rubrum) | MIC (Mucor racemosus)
0.002 µg/mL: MFC (Pichia kudriavzevii) | MIC50 [10]
0.001 µg/mL: MIC (Candida albicans [1]) | MIC (Candida albicans [3]) | MIC (Candida albicans [5]) | MIC (Pichia kudriavzevii) | MIC (Candida albicans [8]) | MIC (Candida dubliniensis) | MIC (Candida albicans [12])
